Screens deposited in PubChem BioAssay by several laboratories.
SR-BI DiI-HDL act = activators of SR-BI mediated DiI-HDL uptake, primary screen, ldlA[mSR-BI] CHO cells, DiI fluorescence; 3 h; 100 = double the neutral-control signal; activation, % at 12.5 µM; 0.096% of 320,000 active;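 active = mean replicate activation of at least 60% and every replicate at or above 60%; inconclusive = mean or all-replicate condition met, but not both; inactive = mean below 60% and not all replicates reaching 60%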;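 also: 0% = median plate neutral-control signal and 100% = twice that signal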
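Material: SR-BI-overexpressing, LDLR-lacking CHO cells; schedule: compound exposure 3 h, 37 °C; reagent: DiI-labelled HDL at 10 µg/mL final; technique: bottom-read fluorescence, 550/595 nm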
TAG inh = inhibitors of triacylglycerol accumulation, primary screen, cell-based, uHTS, fluorescence, H9c2. H9c2 cells, Nile Red lipid (TAG) fluorescence; cells loaded with 200 µM oleic acid. inhibition, % at 12.5 µM. 0.66% of 230,000 active;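 active = pattern-corrected inhibition of lipid staining of at least 50% with the nuclear-stain viability signal not falling by more than 50%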;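 also: 0% = DMSO wells and 100% = triacsin C control wells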
SR-BI DiI inh = inhibitors of SR-BI mediated HDL lipid uptake, primary screen, ldlA[mSR-BI] cells, fluorescence, single point; 0.96% of 320,000 active; inhibition, % at 12.5 µM; Scavenger receptor class B member 1 (Mus musculus), Q61009; ldlA[mSR-BI] CHO cells, DiI-HDL uptake fluorescence, 3 h;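 active = mean replicate inhibition of at least 70% and a set share of replicates each scoring 70 or more; inconclusive = meets just one of the two criteria; inactive = fails both criteria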;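 also: 0% = median of neutral control wells and 100% = median of positive control wells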
Target sequence (Q61009 whole entry, looked up): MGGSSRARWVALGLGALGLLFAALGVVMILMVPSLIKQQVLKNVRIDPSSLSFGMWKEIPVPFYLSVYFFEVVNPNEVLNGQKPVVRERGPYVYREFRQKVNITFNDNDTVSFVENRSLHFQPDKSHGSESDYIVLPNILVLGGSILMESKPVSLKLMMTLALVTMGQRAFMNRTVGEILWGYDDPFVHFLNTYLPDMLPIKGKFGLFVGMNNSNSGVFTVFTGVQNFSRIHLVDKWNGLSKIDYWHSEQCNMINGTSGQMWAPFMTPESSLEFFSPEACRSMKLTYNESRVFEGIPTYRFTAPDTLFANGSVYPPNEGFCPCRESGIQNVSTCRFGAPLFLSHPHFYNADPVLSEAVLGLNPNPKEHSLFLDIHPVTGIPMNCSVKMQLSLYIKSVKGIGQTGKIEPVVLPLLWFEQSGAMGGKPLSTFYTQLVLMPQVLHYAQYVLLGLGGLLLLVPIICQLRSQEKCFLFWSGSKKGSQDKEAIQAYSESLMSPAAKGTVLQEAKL
SMARCA2 act = SMARCA2 (BRM) function activators, primary screen, cell-based, luminescence, high throughput; MG213 cells, MMTV-luciferase reporter, dexamethasone, overnight; activation, % at 9.1 µM; 1% of 370,000 active; in the data active = activation above about 7.8%;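 also: 0% = vehicle wells and 100% = reference activator wells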
Vif inh = HIV Vif self-association inhibitors, primary screen, imaging, HEK293T, single point; 0.35% of 340,000 active; AID 602346, 2012; inhibition, % at 7.49 µM; HEK293T cells, Vif self-association by quenched fluorescence, 24 h; in the data active = inhibition above about 50%, passing the limit was not always enough; inconclusive = no clear call, values can overlap the other calls; inactive = below about 31%
Numbers without * were called inactive; ? = inconclusive; · = no result shown. A selection: hits, their analogues and other compounds. The true share with any hit is near 2.5%.

SMILES	SR-BI DiI-HDL act	TAG inh	SR-BI DiI inh	SMARCA2 act	Vif inh
CCOC(=O)COc1c(Br)cc(/C=C2\SC(=O)N(CC(=O)N3CCCC3)C2=O)cc1OC	-72	-7	72*	-1	0
CCCS(=O)(=O)Nc1cccc(-c2ccc3nnc(C)n3n2)c1	-5	·	5	5	-7
Cc1c(NC(=O)/C(C#N)=C/c2ccc(-c3cccc(Cl)c3)o2)c(=O)n(-c2ccccc2)n1C	-62	·	62	-4	·
COc1ccc(-c2nnc(SCC(=O)c3cccs3)o2)cc1	-11	·	11	5	1
COc1ccc(C(=O)Nc2ccc(NS(=O)(=O)c3ccccc3)cc2)cc1OC	-74	-1	74*	-2	0
CCCCN1C(=O)/C(=C2/Sc3ccccc3N2C)S/C1=N\c1ncn[nH]1	-83	15	83*	-1	3
Cc1noc(/C=C/c2ccco2)c1S(=O)(=O)N1CCC(C(=O)NC(C)c2ccccc2)CC1 (stereo unspecified)	-81	3	81*	1	20
COc1ccc(S(=O)(=O)NCc2ccc3c(c2)OCO3)cc1OC	-31	·	30	-1	114*
COc1ccc(S(=O)(=O)Nc2ccc3c(c2)C(=O)N([C@H](C)CO)C[C@H](C)[C@H](CN(C)C(=O)Nc2ccc(F)cc2)OCCCC[C@@H](C)O3)cc1	·	·	·	-2	·
N#CC(C(=O)NCCc1ccccc1)c1nc2ccccc2nc1N1CCOCC1 (stereo unspecified)	5	·	-5	0	64*
Cn1c(SCc2cccc(C(F)(F)F)c2)nnc1-c1ccco1	164*	-6	-164	-1	-3
O=C1N[C@@H](Cc2ccccc2)C(=O)N2[C@H]1CSCCS2(=O)=O	·	·	·	3	·
COc1ccc(N2CCN(C(CNC(=O)C(C)(C)C)c3cccnc3)CC2)cc1 (stereo unspecified)	32	2	-32	7.8*	0
NNC(=O)c1cc(C23CC4CC(CC(C4)C2)C3)nc2ccccc12	-89	·	89*	-1	1
C/C(=N\Nc1ccc(Cl)c(C(=O)O)c1)c1cccc2ccccc12	·	·	·	3	65*
Oc1ccc(Cl)cc1C=Nc1ccc(Br)cc1	33	1	-33	-1	1
COCCN1C(=O)[C@H]2C[C@@]13O[C@H](c1ccc(C(F)(F)F)cc1)N=C3C[C@H](c1ccccc1)[C@H]2C	·	·	·	-4	·
COc1ccccc1CCNC(=O)C1CCN(c2nnc(C)c3c(C)n(-c4ccc(C)cc4)nc23)CC1	-80	·	80*	-2	-15
CCOC(=O)c1c(C)[nH]c(C(=O)COC(=O)/C=C/c2ccc(O)c(OC)c2)c1C	-42	-4	42	-3	50*
Cc1ccc(C(=O)Nc2nn(C)c3cccc(F)c23)cc1	·	-7	·	4	50*
Nc1cc[n+](CC(=O)c2ccc3c(c2)OCCO3)cc1	1	·	-1	-6	82*
CC(C)Oc1ccc(C(=O)Nc2ccc(N3CCN(C(=O)c4ccco4)CC3)cc2)cc1	-74	·	74*	-1	-6
CC(=O)OCC(COC(C)=O)(CN1C(=O)c2ccccc2C1=O)CN1C(=O)c2ccccc2C1=O	·	·	·	-4	·
CC(NC(=O)C1CCN(CCOc2ccc(Cl)cc2)CC1)c1cccc2ccccc12 (stereo unspecified)	·	1	·	-4	66*
CCN(CC)c1nc(SCCOC(=O)Nc2ccccc2)nc(N(CC)CC)n1	-87	·	87*	0	0
SMILES	SR-BI DiI-HDL act	TAG inh	SR-BI DiI inh	SMARCA2 act	Vif inh
COc1ccc(C(=O)Nc2ccc(Nc3ccccc3)cc2)cc1[N+](=O)[O-]	-55	-9	55	-1	-7
COc1cccc(/C=N/NC(=O)c2c(C)nc3ccc(Br)cn23)c1O	-100	·	100*	·	2
COc1cc2c(cc1NC(=O)Cc1ccc(C)cc1)oc1ccccc12	-72	·	72*	-2	2
COc1cc(CN(C(=S)NCC(=O)N2CCCC2)C2CCCC2)cc(OC)c1OC	-17	-3	17	1	-14
O=C(Nc1ccccc1)N1CCC(C(=O)N2CCN(c3ccccc3F)CC2)CC1	-80	-8	80*	2	4
O=C(N[C@H](C(=O)N1CCC[C@H]1C(=O)NCc1ccccc1)c1ccccc1)c1ccc(Cl)c(Cl)c1	·	·	·	0	·
O=C(N/N=C\c1cc([N+](=O)[O-])ccc1N1CCCC1)c1ccccn1	-73	-15	73*	0	5
CCOc1cc(C(=O)N2CCC(CC3CC(c4cccc(Br)c4)=NO3)(C(=O)NCC3CCCCC3)CC2)cc(OCC)c1OCC (stereo unspecified)	-74	20	74*	0	-8
COC(=O)c1cc2c(c3c4ccccc4n(S(=O)(=O)c4ccccc4)c13)C(=O)N(C)C2	·	·	·	-5	·
CN(C)/C=C/C(=O)/C=C/c1ccc(Cl)cc1	-7	·	7	-3	0
CC(C)(C)C1CCc2c(sc(NC(=O)C3CCCO3)c2C(N)=O)C1 (stereo unspecified)	-78	-3	78*	-2	-9
O=C1C(=O)N(CNc2ccccn2)c2ccccc21	30	59*	-30	-1	2
COCCNC(=O)c1cc(-c2ccc3c(c2)OCO3)on1	17	·	-17	-1	·
Cc1ccc2nc(NCc3ccccc3)[nH]c2c1	-17	60*	17	3	-3
COc1ccc(O)c(/C=N/NC(=O)c2ccc(CSc3nc(C)cc(C)n3)cc2)c1	-125	23	125*	-7	-18
C=CCNc1sc(C(=O)c2ccc(Br)s2)c(N)c1C#N	-16	-4	16	2	111*
Cc1c(C(=O)NCc2cccs2)oc2ccc(S(=O)(=O)N3CCOCC3)cc12	3	1	-3	-2	16
COC(=O)C1=C(C(=O)OC)SC(=C2C(=S)C(C)(C)N(C(=O)C(C)C)c3ccccc32)S1	-59	·	59	-4	·
CCOc1cc(C(=O)OCc2cc(=O)n3c(C)csc3n2)ccc1OC	-78	-8	78*	-1	25
Cc1cc(C(=O)Nc2sc3c(c2C#N)CCCC3)no1	9	·	-9	1	·
CCOc1c(Br)cc(/C=C2/SC(=O)N(CC(=O)N3CCCC3)C2=O)cc1OC	-60	-9	60	-3	12
COc1ccc(-c2csc(N(CC3CCCO3)C(=O)c3ccccc3)n2)cc1 (stereo unspecified)	-51	·	51	0	-16
COCCCNC(=O)c1cc2cc(Br)ccc2oc1=O	15	-15	-15	1	4
O=[N+]([O-])c1ccccc1CCc1cnc(Cl)s1	-84	·	84*	0	·
CN1CCN(C(=O)CCN2C(=O)/C(=C/c3ccccc3Cl)SC2=S)CC1	-22	13	22	7.9*	5
CN(Cc1ccccc1F)C(=O)CN1c2cccc3cccc(c23)S1(=O)=O	11	-8	-11	1	3
Cc1ccc2c(c1)Oc1ccc(NC(=O)CCl)cc1C(=O)N2	-8	56*	8	-7	-2
